Test results as given in ChEMBL document CHEMBL1123286 (J Med Chem, 1986).
Where a SMILES comes first, the peptide text is derived from it. [ ]: non-standard residue; d: D form.

Experiments:
[1] = target: Opioid receptors; mu/kappa/delta; assay: In vitro opioid inhibitory activity against in guinea pig ileum; type: functional, tissue-based, Cavia porcellus
[2] = system: Mus musculus; assay: In vivo opioid activity was evaluated by determining analgesia in the mouse by the tail-flick test Relative potency with respect to morphine when administered through subcutaneous route; type: functional
Procedure, shortened: (§1)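 Mouse tail-flick analgesia in Swiss-Webster mice (23–25 g) with 55 °C water, compound given icv or sc in saline (4 μL). Cut-off was 10 s; %analgesia was computed from pre- and post-dose latencies. At least 10 animals per dose, with ED50 taken at peak activity.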

[3] = system: Mus musculus; assay: In vivo opioid activity was evaluated by determining analgesia in the mouse by the tail-flick test, when administered through Subcutaneous route; type: functional; details: sc
Procedure, shortened: (§2)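 Swiss-Webster mice (23–25 g), tail-flick test with 55 °C water as the stimulus. Compound was given icv or sc in saline (4 μL), with latency read before and at various times after dosing. Cut-off was 10 s. %analgesia = (T−T0)/(10−T0)×100. At least 10 animals per dose; ED50 taken at time of peak activity. Naloxone pretreatment 0.5–1 mg/kg sc.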

[4] = system: Mus musculus; assay: In vivo opioid activity was evaluated by determining analgesia in the mouse by the tail-flick test, relative potency with respect to morphine intracerebroventricular route; type: functional; procedure, shortened: as §1
[5] = system: Mus musculus; assay: In vivo opioid activity was evaluated by determining analgesia in the mouse by the tail-flick test when administered through intracerebroventricular route; type: functional; procedure, shortened: as §2
[6] = system: Mus musculus; assay: In vivo opioid activity was evaluated by determining analgesia in the mouse by the tail-flick test when administered through intra cerebro ventricular route; details: Cardiac ventricle
[7] = system: Mus musculus; assay: In vivo opioid activity was evaluated by determining analgesia in the mouse by the tail-flick test, when administered through subcutaneous route; type: functional; details: sc; procedure, shortened: as §2
[8] = system: Mus musculus; assay: In vivo opioid activity was evaluated by determining analgesia in the mouse by the tail-flick test, relative potency with respect to morphine intra cerebro ventricular route; type: functional; procedure, shortened: as §1
[9] = system: Mus musculus; assay: In vivo opioid activity was evaluated by determining analgesia in the mouse by the tail-flick test. Relative potency with respect to morphine when administered through subcutaneous route; type: functional; procedure, shortened: as §1
[10] = target: Opioid receptors; mu/kappa/delta (Homo sapiens, UniProt P41145+P41143+P35372); assay: In vitro inhibitory activity against opioid activity in guinea pig ileum, relative to H-Tyr-D-MetO-Phe-Gly-NH2; type: tissue-based; details: Cavia porcellus, target entry is the homologue from another species
[11] = system: Mus musculus; assay: In Vivo opioid activity was evaluated by determining analgesia in the mouse by the tail-flick test when administered through intra cerebro ventricular route; type: functional; procedure, shortened: as §2
[12] = system: Mus musculus; assay: In vivo opioid activity was evaluated by determining analgesia in the mouse by the tail-flick test, Relative potency with respect to morphine intracerebroventricular route; type: functional; procedure, shortened: as §1

Opioid receptors; mu/kappa/delta (Homo sapiens, UniProt P41145+P41143+P35372), sequence (P35372 whole entry, looked up): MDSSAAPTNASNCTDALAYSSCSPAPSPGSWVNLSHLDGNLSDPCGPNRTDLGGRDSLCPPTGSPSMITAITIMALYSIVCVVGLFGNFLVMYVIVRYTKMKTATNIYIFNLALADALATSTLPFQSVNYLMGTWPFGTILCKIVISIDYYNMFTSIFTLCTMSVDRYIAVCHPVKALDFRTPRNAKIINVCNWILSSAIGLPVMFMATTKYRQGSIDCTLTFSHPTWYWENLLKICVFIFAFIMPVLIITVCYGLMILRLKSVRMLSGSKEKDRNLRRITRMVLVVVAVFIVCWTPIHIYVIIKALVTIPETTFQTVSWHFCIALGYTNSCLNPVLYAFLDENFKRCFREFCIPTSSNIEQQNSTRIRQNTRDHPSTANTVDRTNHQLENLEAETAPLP
Opioid receptors; mu/kappa/delta (Homo sapiens, UniProt P41145+P41143+P35372), sequence (P41143 whole entry, looked up): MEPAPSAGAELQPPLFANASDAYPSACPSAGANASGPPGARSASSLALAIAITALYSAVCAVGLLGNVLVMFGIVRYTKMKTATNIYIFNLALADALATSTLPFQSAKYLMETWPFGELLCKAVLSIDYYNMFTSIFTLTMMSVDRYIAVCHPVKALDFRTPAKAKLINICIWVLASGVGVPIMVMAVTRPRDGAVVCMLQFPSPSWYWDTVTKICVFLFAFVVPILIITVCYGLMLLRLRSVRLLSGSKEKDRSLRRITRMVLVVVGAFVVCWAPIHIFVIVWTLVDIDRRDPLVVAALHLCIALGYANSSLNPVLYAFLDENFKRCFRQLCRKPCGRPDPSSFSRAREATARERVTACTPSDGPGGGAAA
Opioid receptors; mu/kappa/delta (Homo sapiens, UniProt P41145+P41143+P35372), sequence (P41145 whole entry, looked up): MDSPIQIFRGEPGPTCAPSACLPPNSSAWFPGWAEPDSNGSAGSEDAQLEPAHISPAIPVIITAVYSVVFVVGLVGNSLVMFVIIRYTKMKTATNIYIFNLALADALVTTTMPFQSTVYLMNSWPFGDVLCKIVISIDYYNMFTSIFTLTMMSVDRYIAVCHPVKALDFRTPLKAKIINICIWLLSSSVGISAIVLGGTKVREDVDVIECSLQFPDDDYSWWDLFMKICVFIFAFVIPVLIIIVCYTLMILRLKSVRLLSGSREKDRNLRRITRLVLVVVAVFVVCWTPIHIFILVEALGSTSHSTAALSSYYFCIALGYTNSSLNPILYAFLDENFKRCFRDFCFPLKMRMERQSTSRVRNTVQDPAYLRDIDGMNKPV

SMILES	IC50 [1] [nM]	Relative potency [2]	ED50 [3] [µmol/kg]	Relative potency [4]	ED50 [5] [pmol/mouse]	ED50 [7] [µmol/kg]	other results
C[S+]([O-])CC[C@@H](NC(=O)[C@@H](N)Cc1ccc(O)cc1)C(=O)N[C@@H](Cc1ccccc1)C(=O)NCC(=O)NC12CC3CC(CC(C3)C1)C2 (some centres undefined)	22	2.8	3.93	100	30.4		
CN1CC[C@]23c4c5ccc(O)c4O[C@H]2[C@@H](O)C=C[C@H]3[C@H]1C5 [MORPHINE]							ED50 [6]: 3030 µmol/kg
CC(NC(=O)CNC(=O)[C@H](Cc1ccccc1)NC(=O)[C@@H](CC[S+](C)[O-])NC(=O)[C@@H](N)Cc1ccc(O)cc1)c1ccccc1 (some centres undefined)	72.1	1.8		36	83.6	5.81	
CSCC[C@@H](NC(=O)[C@@H](N)Cc1ccc(O)cc1)C(=O)N[C@@H](Cc1ccccc1)C(=O)NCC(N)=O (H-Y[dM]FG-NH2)	97.6		12.1				Relative potency [8]: 35; Relative potency [9]: 0.9; Relative potency [10]: 0.1; ED50 [11]: 87.5 µmol/kg
CN(CC(=O)NC12CC3CC(CC(C3)C1)C2)C(=O)[C@H](Cc1ccccc1)NC(=O)[C@@H](CC[S+](C)[O-])NC(=O)[C@@H](N)Cc1ccc(O)cc1 (some centres undefined)	25.5	2.3	4.82	50	60.6		
C[S+]([O-])CC[C@@H](NC(=O)[C@@H](N)Cc1ccc(O)cc1)C(=O)N[C@@H](Cc1ccccc1)C(=O)NCC(N)=O (some centres undefined)					1.97	0.65	
C[S+]([O-])CC[C@@H](NC(=O)[C@@H](N)Cc1ccc(O)cc1)C(=O)N[C@@H](Cc1ccccc1)C(=O)NCC(=O)NCc1ccccc1 (some centres undefined)	21	3.1			18.1	3.51	Relative potency [12]: 167
